Consider 24 molecules from ChEMBL document CHEMBL1136779 (J Med Chem, 2003).

Some results are limits rather than exact numbers.

Data set [1] in a line: Ratio of the half-life period of the prodrug and the drug was determined. Type of data set: ADME.
The subject of data set [2] is WiDr. Kind of data set: Cytotoxicity in WiDr cells expressing surface-tethered carboxypeptidase G2 (CPG2). Type of data set: functional, cell-based. To be noted: Homo sapiens. The procedure, abridged: (§1)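 WiDr cells stably expressing surface-tethered CPG2 (stCPG2(Q)3) or β-galactosidase control; 2 × 10⁶ cells seeded, confluent after 48 h. Compound in DMSO stock diluted in medium, re-added at similar concentration after 1 h, further 20 h exposure. Cells reseeded in quadruplicate at ~2 × 10³/well, grown until controls confluent; SRB stain, 590 nm. IC50 from log dose-response sigmoid fit.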

Data set [3] in a line: Half-life period (prodrug) was determined. In kind it is ADME. The gist of the method:
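Aqueous stability: 100 µM compound in CPG2 assay buffer (100 mM Tris-HCl pH 7.3, 260 µM ZnCl₂). Remaining parent measured by isocratic reverse-phase HPLC (10 mM ammonium acetate pH 5.0/methanol, UV 250 or 265-275 nm) at several times. Half-life from one-phase exponential decay fit. Labile compounds instead followed by absorbance change over 3 min; t½ = 0.69/rate constant.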

Data set [4] relates to WiDr. Briefly: Cytotoxicity in WiDr cells expressing beta-galactosidase control. Type of data set: functional, cell-based. To be noted: Homo sapiens. The gist of the method: as §1
In data set [5] the test system is WiDr. Briefly: Compound was tested for cytotoxicity in WiDr cells engineered for stable expression of beta-galactosidase. Type of data set: functional, cell-based. To be noted: Homo sapiens. The procedure, abridged: as §1
Data set [6] has as its system WiDr. Briefly: Compound was tested for cytotoxicity in WiDr cells engineered for stable expression of surface-tethered CPG2. In kind it is functional, cell-based. To be noted: Homo sapiens. The procedure, abridged: as §1
For data set [7], the target named is T1, Carboxypeptidase G2 (Pseudomonas aeruginosa (strain ATCC 15692 / PAO1 / 1C / PRS 101 / LMG12228)) (UniProt Q9I056).
T1 sequence (whole entry): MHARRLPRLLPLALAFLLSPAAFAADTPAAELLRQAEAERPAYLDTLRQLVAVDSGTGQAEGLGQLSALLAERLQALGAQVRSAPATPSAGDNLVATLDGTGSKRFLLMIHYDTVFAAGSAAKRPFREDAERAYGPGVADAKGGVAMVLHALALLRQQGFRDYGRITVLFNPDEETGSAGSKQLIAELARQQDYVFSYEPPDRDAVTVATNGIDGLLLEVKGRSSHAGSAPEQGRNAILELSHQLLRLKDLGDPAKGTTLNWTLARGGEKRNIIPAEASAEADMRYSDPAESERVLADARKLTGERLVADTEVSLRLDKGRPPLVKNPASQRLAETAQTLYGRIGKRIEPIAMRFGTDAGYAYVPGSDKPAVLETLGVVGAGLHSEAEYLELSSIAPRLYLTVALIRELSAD
Kind of data set: (§2) The kinetics of activation of the self-immolative prodrug by Carboxypeptidase G2 was measured. The procedure, abridged: (§3)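 CPG2 (50 mU) with prodrug 5-50 µM in 5 µM steps in CPG2 assay buffer (100 mM Tris-HCl pH 7.3, 260 µM ZnCl₂), 37 °C. Remaining prodrug quantified by HPLC at 0, 5, 10, 15 and 20 min; Km and kcat derived.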

In data set [8] the target is T1, Carboxypeptidase G2 (Pseudomonas aeruginosa (strain ATCC 15692 / PAO1 / 1C / PRS 101 / LMG12228)). Kind of data set: Ratio of kinetic constants Kcat and Km was determined against Carboxypeptidase G2. The procedure, abridged: as §3
Compound in data set [9]: O=C(O)CC[C@H](NC(=O)Nc1ccc(COC(=O)Nc2ccc(N(CCCl)CCCl)cc2)cc1)C(=O)O
The description is as §2. The procedure, abridged: as §3

Compound in data set [10]: O=C(O)CC[C@H](NC(=O)Oc1ccc(COC(=O)Nc2ccccc2N(CCCl)CCCl)cc1)C(=O)O
Described as §2. The procedure, abridged:
as §3

Compound in data set [11]: CN(C(=O)OCc1ccc(NC(=O)N[C@@H](CCC(=O)O)C(=O)O)cc1)c1ccc(N(CCCl)CCCl)cc1
The data set is described as §2. The gist of the method: as §3

Compound in data set [12]: O=C(O)CC[C@H](NC(=O)Nc1ccc(CO)cc1)C(=O)O
The description is as §2. The procedure, abridged:
as §3

Compound in data set [13]: O=C(O)CC[C@H](NC(=O)Oc1ccc(COC(=O)Nc2ccc(N(CCCl)CCCl)cc2)cc1)C(=O)O
The data set is described as §2. The gist of the method:
as §3

Compound in data set [14]: O=C(O)CC[C@H](NC(=O)Nc1ccc(COC(=O)Nc2ccccc2N(CCCl)CCCl)cc1)C(=O)O
The description is as §2. The procedure, abridged: as §3

Compound in data set [15]: O=C(O)CC[C@H](NC(=O)Oc1ccc(CO)cc1)C(=O)O
The data set is described as §2. The procedure, abridged:
as §3

Compound in data set [16]: CN(C(=O)OCc1ccc(OC(=O)N[C@@H](CCC(=O)O)C(=O)O)cc1)c1ccc(N(CCCl)CCCl)cc1
Described as §2. The procedure, abridged:
as §3

On to `O=C(O)CC[C@H](NC(=O)Nc1ccc(COC(=O)Nc2ccc(N(CCI)CCI)cc2)cc1)C(=O)O`, for which the Ratio in data set [1] amounted to 1.9. For the same molecule, the half-inhibitory concentration (IC50) – broadly, the midpoint of a concentration-inhibition curve – in the data set with WiDr [2] came out at 1.8 µM; with WiDr [4], 180 µM. Besides, the T1/2 in [3] is reported as 0.97 min.

Consider `O=C(O)CC[C@H](NC(=O)Nc1ccc(COC(=O)Nc2ccc(N(CCBr)CCBr)cc2)cc1)C(=O)O`, for which the Ratio in [1] is 0.4. The IC50 in the data set on WiDr [2] amounted to 3.1 µM; with WiDr [4] it was 205 µM. For the same molecule, the T1/2 in [3] is 0.85 min.

Regarding `CN(C(=O)OCc1ccc(OC(=O)N[C@@H](CCC(=O)O)C(=O)O)cc1)c1ccc(N(CCBr)CCBr)cc1`, the Ratio in data set [1] came out at 1. The results for the IC50 in the data set on WiDr [2] and in the data set on WiDr [4] were 3.6 µM and 27.2 µM, respectively. The T1/2 in data set [3] was found to be 2.7 min.

Regarding `CS(=O)(=O)OCCN(CCCl)c1ccc(C(=O)N[C@@H](CCC(=O)O)C(=O)O)cc1`, the results for the IC50 in the data set with WiDr [5] and in the data set on WiDr [6] were 3230 µM and 100 µM, respectively. In data set [1], the Ratio was 2.3. For the same molecule, in data set [3], the T1/2 is reported as 59 min.

Take `O=C(O)CC[C@H](NC(=O)Oc1ccc(COC(=O)Nc2ccc(N(CCI)CCI)cc2)cc1)C(=O)O`: the Ratio in [1] is on record as 2. Also, the IC50 was 1.3 µM in the data set on WiDr [2] and 53.6 µM with WiDr [4]. The T1/2 in [3] is recorded as 0.98 min.

Consider `O=C(O)CC[C@H](NC(=O)Oc1ccc(COC(=O)Nc2ccccc2N(CCBr)CCBr)cc1)C(=O)O`, for which, in data set [1], the Ratio turned out to be 3.5. Besides, the values for the IC50 in the data set on WiDr [2] and in the data set on WiDr [4] were 95.2 µM and 183 µM, respectively. Besides, the T1/2 in data set [3] turned out to be 3.74 min.

For `O=C(O)CC[C@H](NC(=O)Oc1ccc(COC(=O)Nc2ccc(N(CCBr)CCBr)cc2)cc1)C(=O)O`, the Ratio in data set [1] is 0.4. The results for the IC50 with WiDr [2] and with WiDr [4] were 2.6 µM and 99.7 µM, respectively. The T1/2 in [3] worked out at 0.9 min.

`O=C(O)CC[C@H](NC(=O)Oc1ccc(COC(=O)Nc2ccc(N(CCCl)CCCl)cc2)cc1)C(=O)O`: the k cat in data set [7] is less than 10 s⁻¹.

Take `O=C(O)CC[C@H](NC(=O)Nc1ccc(COC(=O)Nc2ccccc2N(CCI)CCI)cc1)C(=O)O`: the IC50 was determined as 3 µM in the data set on WiDr [2] and 149 µM in the data set with WiDr [4]. Further, in [3], the T1/2 was determined as 2.7 min.

For `O=C(O)CC[C@H](NC(=O)Nc1ccc(COC(=O)Nc2ccccc2N(CCBr)CCBr)cc1)C(=O)O`, the Ratio in data set [1] is 3.5. The figures for the IC50 with WiDr [2] and in the data set on WiDr [4] were 4.7 µM and 118 µM, respectively. In addition, the T1/2 in data set [3] worked out at 3 min.

With `O=C(O)CC[C@H](NC(=O)Oc1ccc(CO)cc1)C(=O)O`, the k cat/Km in data set [8] came out at 82.3. The k cat in [7] was found to be 140 s⁻¹.

Consider `O=C(O)CC[C@H](NC(=O)Nc1ccc(CO)cc1)C(=O)O`, for which the k cat/Km in data set [8] was determined as 21.1. In data set [7], the k cat turned out to be 65.4 s⁻¹.

Take `CN(C(=O)OCc1ccc(NC(=O)N[C@@H](CCC(=O)O)C(=O)O)cc1)c1ccc(N(CCBr)CCBr)cc1`: in [1], the Ratio worked out at 1. Moreover, the IC50 in the data set on WiDr [2] is 4.1 µM. Moreover, the T1/2 in [3] came out at 2.8 min.

Turning to `CN(C(=O)OCc1ccc(OC(=O)N[C@@H](CCC(=O)O)C(=O)O)cc1)c1ccc(N(CCI)CCI)cc1`, in [1], the Ratio worked out at 7.7. Besides, the IC50 was 2.6 µM with WiDr [2] and 21.5 µM with WiDr [4]. Moreover, the T1/2 in data set [3] was determined as 4.6 min.

Regarding `CN(C(=O)OCc1ccc(NC(=O)N[C@@H](CCC(=O)O)C(=O)O)cc1)c1ccc(N(CCCl)CCCl)cc1`, the k cat/Km in [8] worked out at 0.91. Besides, the Ratio in [1] is 20.9. For the same molecule, the k cat in data set [7] was 5.5 s⁻¹. Besides, the IC50 came out at 2.5 µM in the data set with WiDr [2] and 39.7 µM in the data set with WiDr [4]. Moreover, the T1/2 in data set [3] is listed as 173.6 min.

For the molecule `O=C(O)CC[C@H](NC(=O)Nc1ccc(COC(=O)Nc2ccc(N(CCCl)CCCl)cc2)cc1)C(=O)O`, the k cat in data set [7] stood at 10 s⁻¹.

Regarding `CS(=O)(=O)OCCN(CCOS(C)(=O)=O)c1ccccc1NC(=O)OCc1ccc(OC(=O)N[C@@H](CCC(=O)O)C(=O)O)cc1`, the IC50 with WiDr [2] came to 40 µM; in the data set on WiDr [4], 208 µM. In addition, the T1/2 in [3] was 10.8 min.

With `O=C(O)CC[C@H](NC(=O)Nc1ccc(COC(=O)Nc2ccccc2N(CCCl)CCCl)cc1)C(=O)O`, the k cat/Km in data set [8] turned out to be 5.31. Further, the Ratio in [1] stood at 13.9. In addition, in [7], the k cat was 2.92 s⁻¹. Moreover, the IC50 with WiDr [2] is 4.5 µM; with WiDr [4], 21.1 µM. Further, the T1/2 in data set [3] turned out to be 107.5 min.

On to `CN(C(=O)OCc1ccc(OC(=O)N[C@@H](CCC(=O)O)C(=O)O)cc1)c1ccc(N(CCCl)CCCl)cc1`, for which the k cat/Km in [8] stood at 1.78. Moreover, the Ratio in data set [1] amounted to 20.6. Besides, the k cat in [7] is 4.32 s⁻¹. Moreover, the IC50 in the data set with WiDr [2] turned out to be 1.7 µM; with WiDr [4] it was 19.6 µM. Further, the T1/2 in data set [3] was 173.6 min.

For `CS(=O)(=O)OCCN(CCCl)c1ccccc1NC(=O)OCc1ccc(OC(=O)N[C@@H](CCC(=O)O)C(=O)O)cc1`, the IC50 was found to be 28.5 µM with WiDr [2] and 148 µM with WiDr [4]. For the same molecule, the T1/2 in data set [3] was found to be 10 min.

Turning to `CN(C(=O)OCc1ccc(NC(=O)N[C@@H](CCC(=O)O)C(=O)O)cc1)c1ccc(N(CCI)CCI)cc1`, the Ratio in data set [1] was found to be 6.5. Moreover, in the data set with WiDr [2], the IC50 was 1.5 µM. Moreover, the T1/2 in data set [3] was 3.9 min.

On to `O=C(O)CC[C@H](NC(=O)Oc1ccc(COC(=O)Nc2ccccc2N(CCCl)CCCl)cc1)C(=O)O`, for which the k cat/Km in data set [8] came out at 4.14. In addition, the Ratio in [1] amounted to 11.9. Also, the k cat in data set [7] was determined as 4.27 s⁻¹. The IC50 worked out at 28.1 µM with WiDr [2] and 38.1 µM in the data set on WiDr [4]. In data set [3], the T1/2 is on record as 146.3 min.

Regarding `O=C(O)CC[C@H](NC(=O)Oc1ccc(COC(=O)Nc2ccccc2N(CCI)CCI)cc1)C(=O)O`, the IC50 came out at 19 µM in the data set with WiDr [2] and 73.3 µM in the data set on WiDr [4]. Besides, in data set [3], the T1/2 was 2.1 min.

B1: Carboxypeptidase G2 (Pseudomonas aeruginosa (strain ATCC 15692 / PAO1 / 1C / PRS 101 / LMG12228)), Q9I056 (protein)
chain: T1 sequence (whole entry)
For B1, the Km (as a rule, the concentration of substrate that gives half-maximal velocity) in [9] is less than 5 µM; in data set [10] it was 1.02 µM; in [11], 6.05 µM; in data set [12] it was 3.1 µM; in data set [13], less than 5 µM; in data set [14] it was 0.55 µM. In addition, the Km in data set [15] was found to be 1.7 µM; in data set [16] it was 2.43 µM.
